# Active and inactive are the calls of the source. The calls are words filed in the database; no cut-off is given here.
# Tests used:
# [1] = Acute toxicity in male ICR mouse assessed as adverse effects at 500 to 1000 mg/kg, po administered daily for 10 days and measured daily; assay type: organism-based; conditions: in vivo, 240 h, dose 500-1000 mg/kg, time 10 day
# In short: (§1)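 Male ICR mice (8 weeks, 30 g ± 2 g), acclimatised 1 week, randomised into 1000 mg/kg, 500 mg/kg and untreated control groups (n = 24 total). Dosed by daily gavage, compound dissolved in 0.5 % DMSO then added to normal saline. Body weight and behaviour recorded daily. Euthanised after 10 days; heart, liver, spleen, lung and kidney examined by H&E staining.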
# J774.A1 = assay: Antiinflammatory activity in LPS-induced mouse J774.A1 cells assessed as inhibition of IL-6 production pretreated for 30 mins followed by LPS stimulation and measured after 24 hrs by ELISA; assay type: functional, cell-based
# In short: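 Cells pretreated 30 min with a gradient of concentrations (2.5–10 μM range) or DMSO, then given LPS 0.5 μg/mL for 24 h. IL-6 in medium measured by ELISA and normalised to living cell number by MTT. Expressed as % of the LPS group, mean ± SEM of triplicates. IC50 taken from the concentration-response.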
# [2] = Cmax in male Sprague-Dawley rat at 10 mg/kg, po measured upto 24 hrs by triple quadrupole mass spectrometric analysis; assay type: ADME, organism-based; conditions: in vivo
# Mus musculus = assay: Protection against LPS-induced C57BL/6 mouse model of acute lung injury assessed as reduction in IL-6 level in BALF at 20 mg/kg, po administered 3 times for every 12 hrs followed by LPS stimulation at 5 mg/kg and measured after 6 hrs by ELISA; assay type: functional, organism-based; conditions: time 30.0 hrs
# In short: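 C57BL/6 mice, 6 per group. Gavaged at 20 mg/kg three times at 12 h intervals; controls received saline, and dexamethasone 20 mg/kg served as reference. After the last dose, LPS 5 mg/kg given intratracheally. At 6 h, blood collected for serum IL-6 by ELISA. Left lung lavaged with 3 × 200 μL saline, and BALF assayed for IL-6, total protein and neutrophil count. Mean ± SEM, n = 6.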
# [3] = Acute toxicity in male ICR mouse assessed as histopathological changes in spleen at 500 to 1000 mg/kg, po administered daily for 10 days by H and E staining based analysis; assay type: organism-based; conditions: in vivo, 240 h, dose 500-1000 mg/kg, time 10 day; in short: as §1
# [4] = tested on: TGF-beta-activated kinase 1 (MAP3K7); assay: Inhibition of TAK1 (unknown origin) at 10 uM relative to control; conditions: Homo sapiens
compound,measurement,setting,value
CC(=O)N1CCN(CCOc2cc(=O)oc3ccccc23)CC1,Activity,[1],Non-Toxic
same,IC50,J774.A1,4.57 µM
same,Activity,J774.A1; time 24.5 hrs,Dose-Dependent Effect
same,Cmax,[2],1010 ng/mL
same,Activity,Mus musculus,Active
same,Activity,[3],Non-Toxic
same,inhibition,[4],1.05%

# Source: ChEMBL document CHEMBL5500386, “Design, synthesis and bioactivity evaluation of 4-hydroxycoumarin derivatives as potential anti-inflammatory agents against acute lung injury and colitis” (Eur J Med Chem, 2024)
